# Columns and labels:
# [1] = molecular target: T1, Bromodomain-containing protein 2 (Homo sapiens, UniProt P25440); test: Binding affinity to BRD2 bromodomain 1 (74 to 194 residues) (unknown origin) by ITC
# Target sequence in this assay (P25440 whole entry, the tested form may be a part): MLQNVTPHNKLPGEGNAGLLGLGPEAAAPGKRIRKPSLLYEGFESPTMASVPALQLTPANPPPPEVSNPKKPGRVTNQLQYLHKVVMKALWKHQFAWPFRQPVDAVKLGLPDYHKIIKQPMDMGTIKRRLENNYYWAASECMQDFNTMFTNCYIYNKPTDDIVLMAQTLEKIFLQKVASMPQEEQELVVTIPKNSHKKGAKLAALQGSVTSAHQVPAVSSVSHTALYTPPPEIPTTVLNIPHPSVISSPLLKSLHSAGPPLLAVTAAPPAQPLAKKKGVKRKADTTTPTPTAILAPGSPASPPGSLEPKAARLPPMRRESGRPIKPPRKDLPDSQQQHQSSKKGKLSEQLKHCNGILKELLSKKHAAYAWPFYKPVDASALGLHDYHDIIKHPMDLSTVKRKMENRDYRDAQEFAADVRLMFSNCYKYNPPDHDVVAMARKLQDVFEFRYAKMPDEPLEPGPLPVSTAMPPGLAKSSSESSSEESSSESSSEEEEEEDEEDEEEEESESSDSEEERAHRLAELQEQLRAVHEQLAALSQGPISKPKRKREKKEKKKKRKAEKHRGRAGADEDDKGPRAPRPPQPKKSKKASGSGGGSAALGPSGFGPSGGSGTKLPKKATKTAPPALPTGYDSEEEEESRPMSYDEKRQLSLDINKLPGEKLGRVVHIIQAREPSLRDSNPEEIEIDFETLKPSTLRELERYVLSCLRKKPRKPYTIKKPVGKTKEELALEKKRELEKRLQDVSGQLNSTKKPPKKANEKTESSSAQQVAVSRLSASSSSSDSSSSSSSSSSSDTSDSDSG
# Homo sapiens [2] = species on record: Homo sapiens; test: Selectivity index, ratio of Kd for BRD2 bromodomain 1 (74 to 194 residues) (unknown origin to Kd for BRD2 bromodomain 2 (348 to 455 residues) (unknown origin)
# [3] = molecular target: T1, Bromodomain-containing protein 2; test: Inhibition of recombinant human BRD2 bromodomain 1 (49 to 170 residues) using biotin labeled peptide substrate preincubated for 15 mins followed by substrate addition measured after 1 hr by TR-FRET assay; format: single protein
# Target sequence in this assay (P25440 whole entry, the tested form may be a part): as above
# [4] = molecular target: T1, Bromodomain-containing protein 2; test: Binding affinity to His-tagged BRD2 bromodomain 1 (unknown origin) by SPR assay; format: single protein
# Outline: (§1)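 SPR at 15 °C: poly-His BRD2 bromodomain constructs capture-coupled (Ni2+/NTA plus EDC/NHS amine coupling) to ~450–530 RU, with a reference channel. Compounds run as 3-fold series from 2 μM, in duplicate, at 150 μL/min.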
# Target sequence in this assay (P25440 whole entry, the tested form may be a part): as above
# [5] = molecular target: T1, Bromodomain-containing protein 2
# Target sequence in this assay (P25440 whole entry, the tested form may be a part): as above
# Homo sapiens [6] = species on record: Homo sapiens; test: Selectivity index, ratio of Kd for His-tagged BRD2 bromodomain 1 (unknown origin) to Kd for His-tagged BRD2 bromodomain 2 (unknown origin); outline: as §1
# [7] = molecular target: T1, Bromodomain-containing protein 2; test: Binding affinity to His-tagged BRD2 bromodomain 2 (unknown origin) by SPR assay; outline: as §1
# Target sequence in this assay (P25440 whole entry, the tested form may be a part): as above
# BJ = test: Cytotoxicity against human BJ cells assessed as reduction in cell viability after 3 days by CellTiter-Glo assay; format: cell-based
# HepG2 = test: Cytotoxicity against human HepG2 cells assessed as reduction in cell viability after 3 days by CellTiter-Glo assay; format: cell-based
# HEK293 = test: Cytotoxicity against HEK293 cells assessed as reduction in cell viability after 3 days by CellTiter-Glo assay; format: cell-based, Homo sapiens
# [8] = molecular target: T1, Bromodomain-containing protein 2; test: Inhibition of BRD2 in human HD-MB03 cells assessed as reduction in c-Myc protein expression after 72 hrs by Hoechst 33342 staining based immunofluorescence assay; format: cell-based
# Outline: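 HD-MB03 cells (3000/well, supplemented neurobasal medium) treated 24 h after plating with compound at 2 nM–40 μM final for 72 h. Imaged at 10x; nuclear masks from Hoechst used to quantify MYC per nucleus.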
# Target sequence in this assay (P25440 whole entry, looked up, the tested form may be a part): as the sequence (P25440 whole entry, the tested form may be a part) above
# [9] = Cytotoxicity against human NALM16 cells assessed as reduction in cell viability after 5 days by CellTiter-Glo assay; conditions: NALM16, 120 h
# LOUCY = test: Cytotoxicity against human Loucy cells assessed as reduction in cell viability after 5 days by CellTiter-Glo assay; conditions: 120 h
# [10] = Cytotoxicity against human HD-MB03 cells assessed as reduction in cell viability after 5 days by CellTiter-Glo assay; conditions: HD-MB03, 120 h
SMILES,Kd [1] [nM],Selectivity Index (Homo sapiens [2]),IC50 [3] [nM],Kd [4] [nM],IC50 [5] [nM],Selectivity Index (Homo sapiens [6]),Kd [7] [nM],EC50 (BJ),EC50 (HepG2),EC50 (HEK293),inhibition [8],EC50 [9] [nM],EC50 (LOUCY) [nM],EC50 [10] [nM]
CC(=O)N1c2ccc(-c3cccs3)cc2[C@H](NC(=O)OC(C)C)C[C@@H]1C,61.3,2.9,1770,66,830,1.1,–,–,–,–,–,–,–,–
CC(=O)N1c2ccc(-c3ccsc3)cc2[C@H](NC(=O)OC(C)C)C[C@@H]1C,71.7,4.2,5210,105,1080,1.5,–,–,–,–,–,–,–,–
CC(=O)N1c2ccc(-c3ccc[nH]3)cc2[C@H](NC(=O)OC(C)C)C[C@@H]1C,–,3.7,1400,99,1400,1.3,74,–,–,–,–,–,–,–
CCNC(=O)C[C@@H]1N=C(c2ccc(Cl)cc2)c2cc(OC)ccc2-n2c(C)nnc21 [MOLIBRESIB],–,–,–,–,–,–,–,Non-Toxic,Non-Toxic,Non-Toxic,–,–,–,–
Cc1sc2c(c1C)C(c1ccc(Cl)cc1)=N[C@@H](CC(=O)OC(C)(C)C)c1nnc(C)n1-2,–,–,–,–,–,–,–,Non-Toxic,Non-Toxic,Non-Toxic,–,–,–,–
COc1cc(OC)c2c(=O)[nH]c(-c3cc(C)c(OCCO)c(C)c3)nc2c1 [APABETALONE],–,–,–,–,–,–,–,Non-Toxic,Non-Toxic,Non-Toxic,–,–,–,–
CC(=O)N1c2ccc(-c3cc[nH]c3)cc2[C@H](NC(=O)OC(C)C)C[C@@H]1C,–,4.6,2480,104,410,1.4,77,–,–,–,–,–,–,–
CC(=O)N1c2ccc(-c3ccco3)cc2[C@H](NC(=O)OC(C)C)C[C@@H]1C,–,–,–,–,–,–,–,Non-Toxic,Non-Toxic,Non-Toxic,Dose-dependent effect,–,–,–
CC(=O)N1c2ccc(-c3ccoc3)cc2[C@H](NC(=O)OC(C)C)C[C@@H]1C,–,0.5,5800,245,1910,1.7,148,–,–,–,–,–,–,–
CC(=O)N1c2ccc(-c3ccc(C(=O)O)cc3)cc2[C@H](Nc2ccc(Cl)cc2)C[C@@H]1C,–,–,720,–,30,–,–,Non-Toxic,Non-Toxic,–,–,310,700,200

# — ChEMBL document CHEMBL4177706, “Exploiting a water network to achieve enthalpy-driven, bromodomain-selective BET inhibitors” (Bioorg Med Chem, 2018)
